Activity calls are given as the source filed them. The calls are words filed in the database; no cut-off is given here.
Key:
[1] = tested on: Drosophila; assay: Immunosuppressive activity in Drosophila S2 cells expressing att-luc reporter gene assessed as inhibition of peptidoglycan-induced attacin production pre-treated for 1.5 hrs before peptidoglycan stimulation for 8 hrs by luciferase reporter gene assay; assay type: functional
Method in brief: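 S2 cells stably carrying an attacin-promoter luciferase reporter were pre-treated with a concentration series of compound for 1.5 h. They were then stimulated with 100 ng/mL peptidoglycan. After 8 h, cells were lysed and luciferase luminescence was read. IC50 is the concentration lowering signal to 50% of the peptidoglycan-only control. Mean ± SD of four independent experiments.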

[2] = tested on: Drosophila; assay: Selectivity index, ratio of CC50 for Drosophila S2 by WST8 assay to IC50 for immunosuppressive activity in Drosophila S2 cells expressing att-luc reporter gene assessed as inhibition of attacin production; assay type: functional
Method in brief: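 The ratio is CC50 divided by IC50. CC50 comes from 24 h WST-8 proliferation of S2 cells, relative to DMSO. IC50 comes from 8 h luciferase signal in peptidoglycan-stimulated (100 ng/mL) S2 att-luc reporter cells pre-treated 1.5 h. Both were derived from concentration series.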

[3] = Cytotoxicity against Drosophila S2 assessed as reduction in cell proliferation by WST8 assay; details: Drosophila S2 cells
Method in brief: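 S2 cells exposed to a concentration series of compound for 24 h; proliferation read by colorimetric WST-8 conversion. CC50 is the concentration reducing proliferation to 50% of DMSO control. Mean ± SD of four independent experiments.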

[4] = tested on: Jurkat; assay: Immunosuppressive activity in human Jurkat cells assessed as inhibition of ConA-induced IL2 production at 5 uM pre-treated for 30 mins before ConA stimulation for 12 hrs by immunoassay; assay type: functional, cell-based
Method in brief: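 ConA was added to a final 25 µg/mL and cells were incubated a further 12 h. Secreted IL-2 in the culture medium was quantified by anti-human IL-2 sandwich immunoassay, in duplicate wells. Mean ± SD of three independent experiments.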

[5] = tested on: Jurkat; assay: Cytotoxicity against human Jurkat cells assessed as reduction in cell viability at 5 uM by MTT assay; assay type: cell-based
Method in brief: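 Jurkat cells pre-incubated 30 min with 5 µM compound or 0.1% DMSO vehicle, then incubated under the same conditions as the IL-2 assay (ConA added, 12 h). Viable cells were measured by MTT assay as percent of control. Mean ± SD of three independent experiments.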

IC50 [1] [µM] | Structure (SMILES) | inhibition [1] | Ratio CC50/IC50 [2] | CC50 [3] [µM] | inhibition [4] | Activity [5]
4.6 | CCCCCC(=O)c1c(O)c(Cl)c(OC)c(Cl)c1O | Dose-dependent effect | 4.9 | 22.5 | – | –
9.9 | CCCCCC(=O)c1c(O)c(Cl)c(O)c(Cl)c1O | – | 10.3 | 102 | – | –
58.6 | CCCCCCc1c(O)c(Cl)c(OC)c(Cl)c1O | – | >1.7 | > 100 | – | –
23.5 | CCCCC(=O)c1c(OC)c(Cl)c(OC)c(Cl)c1OC | – | 6.3 | 149 | – | –
21.5 | CCCC(=O)c1c(O)c(Cl)c(O)c(Cl)c1O | – | >4.7 | > 100 | – | –
3.7 | CCCCCC(=O)c1c(O)c(Br)c(OC)c(Br)c1O | – | 3.5 | 12.9 | – | –
4.6 | CCCCCC(=O)c1c(O)cc(OC)c(Cl)c1O | – | 1.9 | 8.7 | – | –
3.8 | CCCCCC(=O)c1c(O)c(Cl)c(C)c(Cl)c1O | – | 3.6 | 13.8 | – | –
6.5 | CCCCCCCCC(=O)c1c(O)c(Cl)c(O)c(Cl)c1O | – | 12.7 | 82.8 | – | –
3.7 | CCCCCCCC(=O)c1c(O)c(Cl)c(O)c(Cl)c1O | – | 23.9 | 88.5 | Active | Non-toxic
15.3 | CCCCCCCC(=O)c1c(OC)c(Cl)c(OC)c(Cl)c1OC | – | 3.4 | 51.4 | – | –
18.9 | CCCCCC(=O)c1c(OC)c(Cl)c(OC)c(Cl)c1OC | – | 7.8 | 148 | – | –
16.8 | CCCCCCC(=O)c1c(OC)c(Cl)c(OC)c(Cl)c1OC | – | 8.3 | 140 | Active | Non-toxic
20.8 | CCCC(=O)c1c(OC)c(Cl)c(OC)c(Cl)c1OC | – | 6.9 | 144 | – | –

— ChEMBL document CHEMBL3593197, “Development of novel DIF-1 derivatives that selectively suppress innate immune responses” (Bioorg Med Chem, 2015)
